Data on 37 sequences can be found in the array DNA melting data of Ke et al. (doi:10.1101/2024.01.08.574731).

Data set [1] is described as follows: melting temperature; fluorescence melt of hairpins on a sequencing array, two-state fit, raised by 9.35 °C to match UV melts. To be noted: sodium 0.088 M. The gist of the method:
(§1)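 Library hairpins on a sequenced MiSeq flow cell carried annealed Cy3 and quencher oligos, and their Cy3 fluorescence was imaged in 50 mM Na-HEPES pH 8.0 with 25 mM NaCl, in 2.5 °C steps up to 60 °C. Signals were normalised to Cy3 before quenching and to control constructs. Melting temperature and folding enthalpy were obtained from bootstrapped two-state fits, combined by inverse-variance weighting across four replicates, and the fitted temperatures were then raised by 9.35 °C to match UV melts.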

A short description of data set [2]: folding enthalpy; higher = less favourable; fluorescence melt of hairpins on a sequencing array, two-state fit. The note with it: sodium 0.088 M. In a few lines: as §1

On to GCTGTTTCGAAAGAAAGC (((..(((....)))))), for which the Tm in data set [1] came to 27.6 °C. Moreover, the folding enthalpy in data set [2] is -15.7 kcal/mol.

With GCTTAAGGAAACTTAAGC (((((((....))))))), the Tm in data set [1] stood at 53.2 °C. In data set [2], the folding enthalpy is -39.6 kcal/mol.

Consider GCTTAATCGAAAGATAGC (((..(((....)))))), for which the Tm in data set [1] came out at 30.8 °C. Moreover, the folding enthalpy in data set [2] is -16.4 kcal/mol.

Turning to GCTTACCGAAAGGTTAGC (((.(((....))).))), in data set [1], the Tm amounted to 52.8 °C. Also, in data set [2], the folding enthalpy is -35 kcal/mol.

Consider GCTTACGAAAGTAACAGC ((((((....)))..))), for which the Tm in data set [1] is 37 °C. Moreover, the folding enthalpy in data set [2] is -16.2 kcal/mol.

Take GCTTACGAAAGTAAGAGC ((((((....)))..))): in data set [1], the Tm was 45.4 °C. Moreover, the folding enthalpy in data set [2] was -18.5 kcal/mol.

Regarding GCTTACGAAAGTAATAGC ((((((....)))..))), the Tm in data set [1] was 38.6 °C. Besides, the folding enthalpy in data set [2] was -17.8 kcal/mol.

Consider GCTTACGAAAGTACAGC ((((((....))).))), for which the Tm in data set [1] is 41.4 °C. Moreover, the folding enthalpy in data set [2] was -23.4 kcal/mol.

With GCTTACGAAAGTAGTAGC ((((((....)))..))), the Tm in data set [1] turned out to be 34.8 °C. In addition, the folding enthalpy in data set [2] is -27.9 kcal/mol.

Turning to GCTTAGAAATAAGC (((((....))))), the Tm in data set [1] came to 40.5 °C. In data set [2], the folding enthalpy is -18 kcal/mol.

Regarding GCTTAGACGAAAGTCAGC (((..(((....)))))), in data set [1], the Tm turned out to be 41.6 °C. Further, the folding enthalpy in data set [2] is -18.2 kcal/mol.

On to GCTTAGCCGAAAGGCAGC (((..(((....)))))), for which the Tm in data set [1] is 45.5 °C. Also, the folding enthalpy in data set [2] is -16.4 kcal/mol.

Consider GCTTAGCGAAAGCAAAGC ((((.((....)).)))), for which the Tm in data set [1] was 59.8 °C. The folding enthalpy in data set [2] is -23.6 kcal/mol.

Take GCTTAGCGAAAGCAGAGC (((..((....))..))): in data set [1], the Tm was 50 °C. Moreover, the folding enthalpy in data set [2] is -19 kcal/mol.

For the sequence GCTTAGCGAAAGCCAAGC ((((.((....)).)))), the Tm in data set [1] came to 53.5 °C. Besides, in data set [2], the folding enthalpy was -22.1 kcal/mol.

Take GCTTAGCGAAAGCTATGC ((.((((....)))).)): the Tm in data set [1] was 59.5 °C. In addition, the folding enthalpy in data set [2] is -26.6 kcal/mol.

Regarding GCTTAGCGAAAGCTTAGC (((.(((....))).))), the Tm in data set [1] was 51.9 °C. For the same sequence, the folding enthalpy in data set [2] was -43.1 kcal/mol.

As to GCTTAGGAAACTAAGC ((((((....)))))), the Tm in data set [1] amounted to 52.7 °C. For the same sequence, the folding enthalpy in data set [2] is -31.7 kcal/mol.

On to GCTTAGGGAAACCCAAGC ((((.((....)).)))), for which the Tm in data set [1] came to 44 °C. For the same sequence, the folding enthalpy in data set [2] was -26.7 kcal/mol.

Regarding GCTTAGGGAAACCTAAGC (((((((....))))))), in data set [1], the Tm amounted to 59.8 °C. In data set [2], the folding enthalpy is -34 kcal/mol.

GCTTATCCGAAAGGAAGC (((..(((....)))))): in data set [1], the Tm amounted to 34.3 °C. Moreover, the folding enthalpy in data set [2] is -15.5 kcal/mol.

As for GCTTATCGAAAGATAGC (((.(((....)))))), the Tm in data set [1] was 43.4 °C. In data set [2], the folding enthalpy was -27.5 kcal/mol.

With GCTTATGGAAACATAGGC ((.((((....)))).)), the Tm in data set [1] amounted to 41.6 °C. The folding enthalpy in data set [2] was -32.8 kcal/mol.

Turning to GCTTCACGAAAGTGCAGC (((.(((....))).))), the Tm in data set [1] came to 51.6 °C. In addition, the folding enthalpy in data set [2] is -27.7 kcal/mol.

Consider GCTTCACGAAAGTGTAGC (((.(((....))).))), for which the Tm in data set [1] was found to be 53.8 °C. Besides, in data set [2], the folding enthalpy is -30.2 kcal/mol.

As to GCTTCAGCGAAAGCTAGC (((..(((....)))))), the Tm in data set [1] was 41.2 °C. Further, in data set [2], the folding enthalpy was -9.89 kcal/mol.

Turning to GCTTCAGGAAACTAAAGC ((((.((....)).)))), in data set [1], the Tm is 28.7 °C. In data set [2], the folding enthalpy was -26.3 kcal/mol.

For the sequence GCTTCCACGAAAGTGAGC (((..(((....)))))), the Tm in data set [1] was 33.7 °C. The folding enthalpy in data set [2] is -12.3 kcal/mol.

On to GCTTCCGAAAGGAACAGC ((((((....)))..))), for which the Tm in data set [1] worked out at 38.3 °C. In data set [2], the folding enthalpy was -15.1 kcal/mol.

On to GCTTCCGAAAGGACAAGC ((((((....)))..))), for which the Tm in data set [1] is 38.5 °C. Moreover, in data set [2], the folding enthalpy was -24.2 kcal/mol.

Take GCTTCCGAAAGGACGAGC ((((((....)))..))): the Tm in data set [1] was 37.6 °C. For the same sequence, the folding enthalpy in data set [2] is -18.8 kcal/mol.

For the sequence GCTTCCGAAAGGAGGAGC ((((((....)))..))), in data set [1], the Tm was 39.1 °C. Further, the folding enthalpy in data set [2] is -21 kcal/mol.

GCTTCCGAAAGGATTAGC ((((((....)))..))): in data set [1], the Tm amounted to 38.3 °C. Further, the folding enthalpy in data set [2] is -23.2 kcal/mol.

Consider GCTTCCGGAAACGGAGGC ((.((((....)))).)), for which, in data set [1], the Tm came to 54.6 °C. For the same sequence, the folding enthalpy in data set [2] was -36.4 kcal/mol.

Consider GCTTCGACGAAAGTCAGC (((..(((....)))))), for which the Tm in data set [1] is 33.5 °C. The folding enthalpy in data set [2] was -13.1 kcal/mol.

On to GCTTCGCCGAAAGGCAGC (((..(((....)))))), for which the Tm in data set [1] came out at 40.9 °C. The folding enthalpy in data set [2] is -10.4 kcal/mol.

Turning to GCTTCGCGAAAGCATAGC (((..((....))..))), the Tm in data set [1] came out at 36.3 °C. In addition, in data set [2], the folding enthalpy was -14.5 kcal/mol.
